# Measurements published in publication PMC6865048 (Clinical cancer research : an official journal of the …, 2018).
# “And” between values parts separate entries of the source, which are not always exact repeats. Equal values may be shown once. “Also recorded” adds a separate entry of the source. Read-outs that look alike come from different tables or passages of the source.
# Columns and labels:
# [1] = type: in vivo, human
# [2] = type: in vivo, human; conditions: single oral dose of 400 mg, at 2 to 24 h
# Method in brief: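 Adult recurrent glioblastoma patients took a single oral dose before resection. Contrast-enhancing tumor was taken intraoperatively, rinsed in ice-cold PBS, blot-dried, snap-frozen and held at -80° C. EDTA blood was spun at 4°C, 1,500 × g, 10 min. Total drug in plasma and tumor was measured by validated LC/MS-MS, and fraction unbound by equilibrium dialysis. Unbound concentration = total × fraction unbound. Kp and Kp,uu = tumor/plasma total and unbound ratios.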
# γH2AX = test: IHC of double-strand DNA damage in resected tumor vs matched archival tissue; type: in vivo, human; conditions: 8 hours
# Method in brief: (§1)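 A 0.5 cm³ re-resection tumor sample, snap-frozen at -80° C, was compared with FFPE tissue from the same patient's initial resection by IHC. Antibody conditions: γH2AX 1:100, 1 h at room temperature; PH3 1:100, overnight at 4°C; CC3 1:50, overnight at 4°C. Staining was quantified by semiquantitative image analysis. Mean fold change was tested against 1.000 by two-sided one-sample t test, or Wilcoxon signed-rank test if non-normal.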
# phosphohistone-3 (PH3) = type: in vivo, human; conditions: for PH3 expression vs matched archival tissue: 8 hours
# Method in brief: as §1
# cleaved caspase-3 (CC3) = test: IHC of programmed cell death in resected tumor vs matched archival tissue; type: in vivo, human; conditions: for CC3 apoptotic marker vs matched archival tissue: 8 hours
# Method in brief: as §1
# [3] = Safety assessment in the phase 0 trial; type: in vivo, human; conditions: single oral dose 100, 200 or 400 mg, 20 glioblastoma patients
# Method in brief: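 Twenty adult glioblastoma patients took a single oral dose before tumor resection. Screening collected demographics and medical history. Baseline safety assessments were physical examination, vital signs, ECOG performance status, concomitant medication record, hematology, biochemistry and urinalysis.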
# Wee1 = conditions: cell-based assays; ref https://ncats.nih.gov/files/AZD1775.pdf; cited from earlier work
# [4] = covariate model, estimate (%RSE)
# [5] = 8-hour posttreatment interval (discussion)
smiles,measurement,setting,value
C=CCn1c(=O)c2cnc(Nc3ccc(N4CCN(C)CC4)cc3)nc2n1-c1cccc(C(C)(C)O)n1 [AZD1775],"CL/F, apparent oral clearance","[1]; base model, estimate (%RSE)",160 (15) L/hour
same,IIV of Ka,"[1]; base model, estimate (%RSE)",100 (310) CV%
same,Ka,"[1]; base model, estimate (%RSE)",2.00 (114) h^−1
same,"B, covariate effect of glomerular filtration rate on CL/F","[1]; covariate model, CL/F = A + B × (GFR - 98), estimate (%RSE)",1.7 (44)
same,IIV of Ka,[1]; [4],100 (300) CV%
same,Ka,[1]; [4],2.10 (111) h^−1
same,"V/F, apparent volume of distribution",[1]; [4],"1,500 (17) L"
same,"CL/F, apparent oral clearance","[1]; covariate model, typical patient with GFR of 98 mL/minute, estimate (%RSE)",160 L/hour and 160^a (14) L/hour
same,interindividual variability of CL/F explained by glomerular filtration rate,[1]; covariate on CL/F,17%
same,Vd/F,"[1]; human, plasma, oral",1500 L
same,first-order absorption rate constant (Ka),"[1]; one-compartment model, single oral dose 100, 200, 400 mg, glioblastoma patients",2.1 h⁻¹
same,mean unbound AZD1775 tumor concentration,[2],85 ng/g
same,double-stranded DNA damage measured by γH2AX vs matched archival tissue,γH2AX; 100- and 400-mg dose cohorts,less dramatic
same,double-stranded DNA damage measured by γH2AX vs matched archival tissue,γH2AX; 200-mg dose cohort,increased
same,cell-cycling,phosphohistone-3 (PH3); [5],increased over threefold
same,PH3 expression change,"phosphohistone-3 (PH3); 8-hour time interval, all dose cohorts together (n = 12), P = 0.0210",increased significantly
same,PH3 expression vs matched archival tissue,phosphohistone-3 (PH3); 200-mg dose cohort,Increased expression
same,PH3 expression vs matched archival tissue,phosphohistone-3 (PH3); 400-mg dose cohort,substantially increased
same,programmed cell death,cleaved caspase-3 (CC3); [5],increased threefold
same,mean increase in CC3 expression,"cleaved caspase-3 (CC3); 8-hour time interval, all dose cohorts together (n = 12), P = 0.0727",+112.2%
same,CC3 apoptotic marker vs matched archival tissue,cleaved caspase-3 (CC3); 200-mg dose cohort,increased most
same,CC3 apoptotic marker vs matched archival tissue,cleaved caspase-3 (CC3); 400-mg group,modest increase
same,tolerability / adverse effects,[3],No drug-related adverse events; also recorded: well-tolerated; no significant adverse effects were observed
same,in vitro IC50 for inhibition of Wee1 activity and induction of DNA damage as well as G2 checkpoint escape,Wee1,0.04 µg/mL
